Reference: ChEMBL document CHEMBL1131598, “Synthesis and anticonvulsant activity of a new class of 2-[(arylalky)amino]alkanamide derivatives” (J Med Chem, 1998)

Key:
[1] = system: Mus musculus; assay: Anticonvulsant potency using the intravenous-BIC (bicuculline) test in mice; assay type: functional
Method in brief: (§1)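 Male Crl:CD-1(ICR)BR mice (22-24 g) were dosed orally at 5 mL/kg 60 min before bicuculline 0.6 mg/kg, a dose giving tonic extensor convulsions in at least 97% of vehicle-treated mice. Protection from tonic extension was scored for each mouse. ED50 (95% confidence interval) was obtained by probit analysis, with 10-20 animals per dose.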

[2] = system: Mus musculus; assay: Compound was tested for anticonvulsant potency using the 3-MPA (3-mercaptopropionic acid) test in mice upon peroral administration; assay type: functional; details: po
Method in brief: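 Male Crl:CD-1(ICR)BR mice (22-24 g) were dosed orally at 5 mL/kg 60 min before 3-mercaptopropionic acid 60 mg/kg sc, a dose convulsing at least 97% of vehicle-treated mice. The end point was hindlimb tonic extension. ED50 (95% confidence interval) was obtained by probit analysis, with 10-20 animals per dose.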

[3] = system: Mus musculus; assay: Compound was tested for anticonvulsant potency using the STRY (strychnine) test in mice upon peroral administration; assay type: functional; details: po
[4] = system: Mus musculus; assay: Anticonvulsant potency using the PTX (picrotoxin) test in mice by peroral administration; assay type: functional; details: po
[5] = Toxicity using neurological impairment measured by rotarod test in mice; details: mouse, in vivo
Method in brief: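 Trained male Crl:CD-1(ICR)BR mice (22-24 g) were dosed orally at 5 mL/kg 60 min before testing on a 3-cm rod rotating at 10 rpm. Falls during a 2-min period were counted. TD50, the dose making 50% of animals fall, was calculated by probit analysis, with 10-20 animals per dose.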

[6] = species on record: Mus musculus; assay: Anticonvulsant potency using the maximal electroshock test in mice; assay type: functional
Method in brief: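 Male mice received intra-aural shocks through clip electrodes (0.7 s, 28 mA, 80 Hz pulse train, 0.4 ms pulses), a stimulus giving hindlimb tonic extension in at least 97% of controls. Compound was given orally 60 min or ip 30 min beforehand, at 5 mL/kg. Protection meant complete suppression of the hindlimb tonic extensor component. ED50 (95% confidence interval) was obtained by probit analysis, with 10-20 animals per dose.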

[7] = system: Mus musculus; assay: Compound was tested for anticonvulsant potency using the intravenous-BIC (bicuculline) test in mice; 0 out of 20 mice exhibited anticonvulsant activity; assay type: functional
[8] = system: Mus musculus; assay: Compound was tested for anticonvulsant potency using the intravenous-BIC (bicuculline) test in mice; compound at 200 mg/kg induced impaired gait, loss of the righting reflex, and impaired breathing; assay type: functional; method in brief: as §1
[9] = system: Mus musculus; assay: Compound was tested for anticonvulsant potency using the intravenous-BIC (bicuculline) test in mice; 7 out of 20 mice exhibited anticonvulsant activity; assay type: functional
[10] = system: Mus musculus; assay: Compound was tested for anticonvulsant potency using the intravenous-BIC (bicuculline) test in mice; 5 out of 20 mice exhibited anticonvulsant activity; assay type: functional
[11] = system: Mus musculus; assay: Compound was tested for anticonvulsant potency using the intravenous-BIC (bicuculline) test in mice; 3 out of 20 mice exhibited anticonvulsant activity; assay type: functional
[12] = system: Mus musculus; assay: Compound was tested for anticonvulsant potency using the intravenous-BIC (bicuculline) test in mice; 2 out of 20 mice exhibited anticonvulsant activity; assay type: functional
[13] = system: Mus musculus; assay: Compound was tested for anticonvulsant potency using the intravenous-BIC (bicuculline) test in mice; 1 out of 10 mice exhibited anticonvulsant activity; assay type: functional
[14] = species on record: Mus musculus; assay: Compound was tested for toxicity using neurological impairment measured by rotarod test in mice; assay type: functional
Method in brief: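 Trained male Crl:CD-1(ICR)BR mice, 22-24 g, dosed orally 60 min before being placed on a 3-cm rod turning at 10 rpm. Mice falling during a 2-min test were counted. Dosing volume 5 mL/kg, 10-20 animals/dose. TD50, the dose making 50% fall, by probit analysis with 95% confidence interval. Some values given as fraction affected at one dose.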

[15] = system: Mus musculus; assay: Compound was tested for anticonvulsant potency using the intravenous-BIC (bicuculline) test in mice; 4 out of 20 mice exhibited anticonvulsant activity; assay type: functional

For `NC(=O)N1c2ccccc2C=Cc2ccccc21` [CARBAMAZEPINE], the ED50 [1] was 6.7 mg/kg, the ED50 [2] was 20.1 mg/kg and the ED50 [3] was 43.8 mg/kg. For the same compound, the ED50 [4] was 40.6 mg/kg, the TD50 [5] was 106 mg/kg and the ED50 [6] was 9.8 mg/kg.
In the case of `CNC(=O)[C@@H](CCSC)NCc1ccc(OCc2ccccc2)cc1`, the ED50 [7] is reported as over 400 mg/kg.
`CN(C)C(=O)CNCc1ccc(OCc2cccc(Cl)c2)cc1` showed an ED50 [8] of 54.2 mg/kg.
`C[C@@H](NCc1ccc(OCC2CC2)cc1)C(N)=O` gave an ED50 [1] of 124 mg/kg.
`CNC(=O)[C@@H](NCc1ccc(OCc2ccccc2)cc1)C(C)O` (stereo not given in full) gave an ED50 [8] of 34.2 mg/kg.
Compound `NC(=O)[C@@H](CO)NCc1ccc(OCc2ccccc2)cc1` has an ED50 [1] of 133 mg/kg.
`CNC(=O)[C@@H](CO)NCc1ccc(OCc2ccccc2F)cc1` gave an ED50 [1] of 12.4 mg/kg, a TD50 [5] of 371 mg/kg and an ED50 [6] of 19.8 mg/kg.
Compound `CNC(=O)[C@@H](CO)NCc1ccc(OCc2cccc([N+](=O)[O-])c2)cc1` has an ED50 [9] of over 400 mg/kg.
For `CNC(=O)[C@@H](NCc1ccc(OCc2ccccc2)cc1)C(C)C`, the ED50 [1] was 55.4 mg/kg.
Work on `NC(=O)CNC(=O)c1ccc(OCc2cccc(Cl)c2)cc1` yielded an ED50 [10] of 400 mg/kg.
`CCOC(=O)CNCc1ccc(OCc2cccc(Cl)c2)cc1` gave an ED50 [11] of over 400 mg/kg.
`C[C@@H](NCc1ccc(OCC2CCCCC2)cc1)C(N)=O` gave an ED50 [1] of 131 mg/kg.
In the case of `C[C@@H](NCc1ccc(OCc2cccc(F)c2)cc1)C(N)=O`, the ED50 [1] is reported as 26.9 mg/kg, the ED50 [2] is reported as 21.5 mg/kg and the ED50 [3] is reported as 104 mg/kg. It also gave an ED50 [4] of 60.6 mg/kg, a TD50 [5] of 626 mg/kg and an ED50 [6] of 8 mg/kg.
With `C[C@@H](NCc1ccc(OCc2ccsc2)cc1)C(N)=O` the ED50 [1] was 114 mg/kg.
`C[C@@H](NCc1ccc(CNc2ccccc2)cc1)C(N)=O` showed an ED50 [1] of 119 mg/kg.
For `CNC(=O)[C@H](NCc1ccc(OCc2ccccc2)cc1)C(C)C`, the ED50 [1] was 112 mg/kg.
In the case of `CNC(=O)[C@@H](Cc1ccccc1)NCc1ccc(OCc2ccccc2)cc1`, the ED50 [12] is reported as over 400 mg/kg.
With `C[C@@H](NCc1ccc(OCCCc2ccccc2)cc1)C(N)=O` the ED50 [1] was 19 mg/kg, the ED50 [2] was 16.2 mg/kg and the ED50 [3] was 75.4 mg/kg. For the same compound, the ED50 [4] was 35.4 mg/kg, the TD50 [5] was 584 mg/kg and the ED50 [6] was 6.7 mg/kg.
In the case of `C[C@H](NCc1ccc(OCc2ccccc2Cl)cc1)C(N)=O`, the ED50 [8] is reported as 18.4 mg/kg.
In the case of `NC(=O)COCc1ccc(OCc2cccc(Cl)c2)cc1`, the ED50 [9] is reported as over 400 mg/kg.
`C[C@@H](NCc1ccc(OCc2ccccc2Cl)cc1)C(N)=O` gave an ED50 [1] of 17.4 mg/kg, a TD50 [5] of 525 mg/kg and an ED50 [6] of 50.8 mg/kg.
With `C[C@@H](NCc1ccc(NC(=O)c2ccccc2)cc1)C(N)=O` the ED50 [13] was over 400 mg/kg.
`C[C@@H](NCc1ccc(OCc2ccc(F)cc2)cc1)C(N)=O` showed an ED50 [1] of 132 mg/kg and an ED50 [6] of 16.3 mg/kg.
For `C[C@@H](NCc1ccc(OCc2cccs2)cc1)C(N)=O`, the ED50 [1] was 61.6 mg/kg.
For `C[C@@H](NCc1ccc(OCc2ccccc2F)cc1)C(N)=O`, the ED50 [1] was 25.8 mg/kg, the TD50 [5] was 549 mg/kg and the ED50 [6] was 7 mg/kg.
`C[C@@H](NCc1ccc(OCc2ccoc2)cc1)C(N)=O` showed an ED50 [1] of 152 mg/kg.
In the case of `NC(=O)CNCCc1ccccc1`, the ED50 [1] is reported as 286 mg/kg.
`C[C@@H](NCc1ccc(COc2ccccc2)cc1)C(N)=O` showed an ED50 [1] of 40.3 mg/kg, a TD50 [5] of 597 mg/kg and an ED50 [6] of 10.6 mg/kg.
`C[C@@H](NCc1ccc(Cc2ccccc2)cc1)C(N)=O` showed an ED50 [1] of 15.7 mg/kg, a TD50 [5] of 752 mg/kg and an ED50 [6] of 22.5 mg/kg.
In the case of `CN1C(=O)CN=C(c2ccccc2)c2cc(Cl)ccc21` [DIAZEPAM], the ED50 [1] is reported as 0.29 mg/kg, the ED50 [2] is reported as 0.62 mg/kg and the ED50 [3] is reported as 0.58 mg/kg. For the same compound, the ED50 [4] was 0.52 mg/kg, the ED50 [6] was 1.2 mg/kg and the TD50 [14] was 6.8 mg/kg.
`C[C@H](Nc1ccccc1OCc1ccccc1)C(N)=O` showed an ED50 [1] of 210 mg/kg.
With `CNC(=O)CNCc1ccc(OCc2cccc(Cl)c2)cc1` the ED50 [1] was 30.5 mg/kg and the ED50 [6] was 48.6 mg/kg.
Compound `NC(=O)CNCc1ccc(OCc2cccc(Cl)c2)cc1` has an ED50 [1] of 107 mg/kg and an ED50 [6] of 28.5 mg/kg.
Work on `C[C@@H](NCc1ccc(Oc2ccccc2)cc1)C(N)=O` yielded an ED50 [1] of 64 mg/kg and an ED50 [6] of 41.5 mg/kg.
For `CNC(=O)[C@H](Cc1ccccc1)NCc1ccc(OCc2ccccc2)cc1`, the ED50 [1] was 61.2 mg/kg.
In the case of `O=C(O)CNCc1ccc(OCc2cccc(Cl)c2)cc1`, the ED50 [15] is reported as over 400 mg/kg.
